CHRM5 antagonist – CHRM5 antagonism in calcium assay | P08912 | inhibition, % at 3 µM | CHO-hM5 cells, Fluo-8 calcium fluorescence, ACh EC80 | 360,000 tested, 0.59% active | AID 624040;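 active = inhibition above a per-plate cutoff, the mean of that plate's test compounds plus 3 SD, cut at about 27% in these data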;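 also: 0% = acetylcholine EC80 with DMSO and 100% = DMSO without agonist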
Target sequence (P08912 whole entry, looked up): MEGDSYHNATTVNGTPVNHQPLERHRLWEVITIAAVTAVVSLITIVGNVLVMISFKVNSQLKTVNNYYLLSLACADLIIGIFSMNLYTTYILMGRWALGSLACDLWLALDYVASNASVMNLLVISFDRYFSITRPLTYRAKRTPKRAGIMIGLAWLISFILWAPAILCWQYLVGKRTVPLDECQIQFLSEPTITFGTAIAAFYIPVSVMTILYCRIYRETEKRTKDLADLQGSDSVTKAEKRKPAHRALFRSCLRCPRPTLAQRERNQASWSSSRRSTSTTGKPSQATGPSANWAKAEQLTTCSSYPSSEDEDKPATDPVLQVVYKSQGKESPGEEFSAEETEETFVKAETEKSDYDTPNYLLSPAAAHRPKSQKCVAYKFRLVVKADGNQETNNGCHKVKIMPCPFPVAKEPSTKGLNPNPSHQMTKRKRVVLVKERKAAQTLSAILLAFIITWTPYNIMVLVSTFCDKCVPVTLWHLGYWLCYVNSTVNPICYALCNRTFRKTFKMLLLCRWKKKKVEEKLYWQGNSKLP
CHRM4 antagonist – CHRM4 antagonism in calcium assay. P08173. CHO-hM4 cells, ACh EC80, Fluo-8 calcium fluorescence. inhibition, % at 3 µM. 360,000 tested, 0.73% active;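 active = inhibition above its plate's cutoff, the mean inhibition of sample wells plus 3 SD, cut at about 27% in these data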;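 also: 0% = acetylcholine EC80 with DMSO and 100% = DMSO without agonist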
M5 ag – agonists of human muscarinic M5 receptor (CHRM5). activation, % at 3 µM. 360,000 tested, 0.19% active. P08912. CHO-K1 hM5 cells, Fluo-8 calcium fluorescence; 0% DMSO wells, 100% maximal acetylcholine response. AID 624037;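 active = activation above the run's mean over test compounds plus 3 SD, cut at about 23% in these data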;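 also: signal is peak over basal fluorescence ratio across the kinetic read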
M4 ag – CHRM4 agonism in calcium assay; CHO-K1 hM4/Gqi5, Fluo-8 calcium fluorescence; vehicle 0%, full acetylcholine response 100%; AID 624127; activation, % at 3 µM; 360,000 tested, 0.14% active;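 active = activation above the run mean over all test wells plus 3 SD, cut at about 32% in these data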;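 also: peak over basal fluorescence ratio per well then scaled between controls; 0% = DMSO wells and 100% = acetylcholine at EC100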
M4 PAM – CHRM4 positive allosteric modulation; 360,000 tested, 0.4% active; CHO-K1 hM4/Gqi5, Fluo-8 calcium fluorescence, ACh EC20; 0% = ACh EC20, 100% = maximal ACh; activation, % at 3 µM; P08173;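 active = activation above its plate's cutoff, the mean activation of sample wells plus 3 SD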
CHRM5 PAM – potentiates acetylcholine response at human M5 receptor | P08912 | CHO-K1 hM5, Fluo-8 calcium, ACh EC20 PAM; 0% = ACh EC20, 100% = ACh EC100 | activation, % at 3 µM | 360,000 tested, 0.3% active | AID 624038;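 active = activation above the run cutoff, the mean activation of all test compounds plus 3 SD, cut at about 18% in these data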
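Measured by: Fluo-8 calcium fluorescence; material: human M5 receptor in CHO-K1 cells; schedule: Post-acetylcholine fluorescence recording 140 s; benchmarks: low control EC20 acetylcholine (0%), high control EC100 acetylcholine (100%); read-out: Max/basal fluorescence ratio as % of EC20–EC100 ACh window; compound: single dose, 3 µM nominal final test concentration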
The depositor's hits bear a star. A selection: hits, their analogues and other compounds. The true share with any hit is near 1.9%.

SMILES	CHRM5 antagonist	CHRM4 antagonist	M5 ag	M4 ag	M4 PAM	CHRM5 PAM
CCOc1ccc(Nc2nc3ccccc3n2C)cc1	13	-4	-8	0	-18	-6
CCCn1nnnc1SCC(=O)N1C(C)CCCC1C (stereo not drawn)	14	10	-3	-1	-7	-6
COc1ccc(-c2noc(CN3CCCCC3c3nccn3C)n2)cc1 (stereo not drawn)	12	10	-16	0	-18	-13
Cc1c(N2C(=O)/C(=C/c3ccc(N(C)C)cc3)N(C)C2=S)c(=O)n(-c2ccccc2)n1C	20	3	34*	4	-1	-18
CC(C)(C)S(=O)(=O)c1cnc(N2CCCCC2)nc1N	6	5	-3	0	-18	-2
O=C(Nc1cccc(Cl)c1)Nc1nnc(-c2ccncc2)s1	32*	17	9	15	-12	-18
Cc1ccc(S(=O)(=O)Nc2cccc3ncccc23)s1	26	28*	-10	2	-2	-16
c1ccc(COc2ccc(CNCc3cccs3)cc2)cc1	5	33*	-10	7	-27	-10
CCCN1CCN(C(=O)c2cc3c(s2)-c2ccccc2OC3)CC1	-1	-2	-1	3	2	0
O=[N+]([O-])c1ccc(NC(=S)NCCc2ccc(Cl)cc2)cc1	27*	25	3	7	-19	-17
CCOC(=O)c1cn(CC)c2cc(N3CCN(C)CC3)c(F)cc2c1=O	-5	4	-3	1	3	6
COc1ccc(CCn2c(=O)[nH]c3cc(C(=O)NCCN4CCOCC4)ccc3c2=O)cc1OC	-6	21	-1	4	29*	12
Cc1nc2nc(SCC(=O)NCCCN3CCCC(C)C3)nn2c(C)c1Cc1ccccc1Cl (stereo not drawn)	20	31*	-10	0	-12	-17
COc1cc(/C=C2/NC(=O)NC2=O)cc(Br)c1OCc1ccc(C(=O)O)cc1	8	-1	-1	1	13	-1
COc1ccc(CNC(=O)c2sc(=O)n(Cc3ccc(C)cc3)c2C)cc1OC	4	3	7	7	1	-7
O=c1[nH]c(C2CCN(S(=O)(=O)c3ccccc3)CC2)nc2c1nnn2Cc1ccccc1	-5	67*	-1	2	-27	3
O=C(COC(=O)/C=C/c1ccc(S(=O)(=O)N2CCOCC2)cc1)NCc1ccccc1	5	23	3	5	4	5
Cc1c(NC(=O)C(C)OC(=O)CNC(=O)c2ccc(C(C)(C)C)cc2)c(=O)n(-c2ccccc2)n1C (stereo not drawn)	-3	-5	1	0	12	3
COc1ccccc1Oc1ccc2c(c1)C(=O)N(c1cccc3ncccc13)C2=O	39*	21	10	12	-12	-20
Cc1c(C(=O)Nc2ccc3c(c2)OCCO3)oc2ccc(Br)cc12	2	-10	-3	1	23*	4
COc1ccc(C(=O)NCc2ccc3c(c2)cc(C)n3C)cc1OC	10	-2	1	2	5	0
CC(C)NS(=O)(=O)c1ccc(NC(=O)C(C)Oc2ccc(C(=O)c3ccccc3)cc2)cc1 (stereo not drawn)	47*	71*	65*	117*	-46	-17
CC(=O)OCc1c(C(F)(F)F)nn(C)c1Oc1cccc(C(F)(F)F)c1	-3	6	-1	-1	8	3
CCN1/C(=C/c2ccc3ccccc3[n+]2CCCS(=O)(=O)[O-])C=Cc2cc(C)ccc21	14	3	-2	0	-1	-6
CC(=O)N1c2ccccc2NC2=C(C(=O)CCC2)C1c1ccco1 (stereo not drawn)	11	-9	8	1	19	21*
SMILES	CHRM5 antagonist	CHRM4 antagonist	M5 ag	M4 ag	M4 PAM	CHRM5 PAM
Cc1cc(NC(=O)COC(=O)C2=COCCO2)c([N+](=O)[O-])cc1C	-1	-5	-1	3	2	8
CC(=O)Nc1cccc(NC(=O)C2CCCN2C(=O)Nc2cccc(F)c2)c1 (stereo not drawn)	-20	-7	1	0	9	21*
COc1ccc(CSc2nnc3[nH]c(=O)cc(N)n23)cc1	35*	-8	-7	1	20	-13
CC1(C)CC(=O)C(N=Nc2cccc(S(=O)(=O)N3CCOCC3)c2)=C(O)C1	1	-8	-18	3	25*	-2
CN1CCN(CCn2c(=S)[nH]c3ccccc3c2=O)CC1	33*	-3	-6	2	-6	-18
CCOC(=O)/C=C/S(=O)(=O)c1ccc(NC(C)=O)cc1	0	7	1	1	6	4
CC(C)N1CCC1(C)C(=O)Nc1cccc2ccccc12 (stereo not drawn)	12	-5	-4	0	1	5
CCCCNC(=S)Nc1ccc(Cl)cc1	4	4	4	7	-4	-9
COc1ccc(/C=C(/C#N)C(=O)Nc2cc(C)ccc2C)cc1C(=O)O	2	4	2	1	29*	1
O=C(CN(Cc1ccccc1)C(=O)c1csnn1)NCc1ccc2c(c1)OCO2	14	-17	5	7	3	28*
Cc1nc(SCC(=O)Nc2ccc(S(=O)(=O)N3CCOCC3)cc2)c2c(C)c(C)sc2n1	5	-2	5	1	-4	8
Cc1cc(C)c2sc(C)[n+](CCCS(=O)(=O)[O-])c2c1	-2	-4	4	1	-2	-1
Cc1ccc(S(=O)(=O)N(C)C)cc1NC(=S)NC(C)CCC(C)C (stereo not drawn)	5	-1	-1	11	-14	-11
COC(=O)c1ccccc1S(=O)(=O)N1CCC(C(=O)NCc2ccco2)CC1	1	-4	0	1	23*	11
CCCNC(=O)C12CCC(C)(c3nc4cc(C)c(C)cc4nc31)C2(C)C (stereo not drawn)	-3	-26	13	-1	23*	25*
O=C(O)c1ccc(N/N=C/c2cccc(F)c2)cc1	5	-3	2	5	3	-5
O=C(Nc1ccc(Br)c(C(F)(F)F)c1)c1ccc(C(F)(F)F)cc1	31*	34*	-4	10	-18	-34
O=C(Nc1cccc(Br)c1)Oc1cccc2cccnc12	34*	17	9	14	-10	-21
COc1cccc(C(=O)NC2CC(C)(C)Cc3c2cnn3-c2cccc(F)c2)c1OC (stereo not drawn)	28*	6	-4	3	-6	-10
